≈ marks a conversion by molar mass, not a printed value.
What was measured:
Format in all cases: functional
[1] = system: Escherichia coli; assay: Siderophore activity determined using growth promoting assay in ATCC 25922 strain of Escherichia coli under iron limited conditions
Outline: (§1)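 Growth promotion under iron limitation. Overnight Nutrient Agar cultures suspended in medium VA to 1 McFarland, then 1.5 mL mixed into 99 mL Al2O3-treated Hall-Ratledge agar (pH 6.8) with trace elements and EDDHA. 5 µL of 2 mM compound applied on 6 mm paper disks. Growth zone around disks measured after 18-20 h at 37 °C.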

[2] = system: Pseudomonas aeruginosa; assay: Siderophore activity determined using growth promoting assay in ATCC 27853 strain of Pseudomonas aeruginosa under iron limited conditions; outline: as §1
[3] = system: Pseudomonas aeruginosa; assay: Siderophore activity determined using growth promoting assay in ATCC 9027 strain of Pseudomonas aeruginosa under iron limited conditions; outline: as §1
[4] = system: Pseudomonas aeruginosa; assay: Siderophore activity determined using growth promoting assay in K799/WT strain of Pseudomonas aeruginosa under iron limited conditions; outline: as §1
[5] = system: Pseudomonas aeruginosa; assay: (§2) Siderophore activity determined using growth promoting assay in NCTC-10662 strain of Pseudomonas aeruginosa under iron limited conditions; parameters: unit not given beside the values; outline: as §1
[6] = system: Pseudomonas aeruginosa; assay: Siderophore activity determined using growth promoting assay in SG137 strain of Pseudomonas aeruginosa under iron limited conditions; outline: as §1
[7] = system: Escherichia coli; assay: Influence of siderophore receptor on antibacterial activity in Escherichia coli (1875) using agar diffusion assay
Outline: (§3)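 Agar diffusion in Nutrient Agar with E. coli K-12 mutants altered in catecholate siderophore receptors Cir, Fiu and FepA. 50 µL of a 0.2 mM compound solution filled into 9 mm agar wells, with clavulanic acid 10 µg/mL added to block the penicillinase selection marker. Inhibition zone diameters (mm) read after overnight incubation at 37 °C.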

[8] = system: Escherichia coli; assay: Influence of siderophore receptor on antibacterial activity in Escherichia coli (H873) using agar diffusion assay; outline: as §3
[9] = system: Escherichia coli; assay: Influence of siderophore receptor on antibacterial activity in Escherichia coli (H1443) using agar diffusion assay; outline: as §3
[10] = system: Escherichia coli; assay: Influence of siderophore receptor on antibacterial activity in Escherichia coli (H1876) using agar diffusion assay; outline: as §3
[11] = system: Escherichia coli; assay: Influence of siderophore receptor on antibacterial activity in Escherichia coli (H1877) using agar diffusion assay; outline: as §3
[12] = system: Escherichia coli; assay: In vitro antibacterial activity against ATCC 25922 strain of Escherichia coli
Outline: (§4)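 MIC by microbroth dilution in Mueller-Hinton broth following NCCLS guidelines.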

[13] = system: Klebsiella pneumoniae; assay: In vitro antibacterial activity against ATCC 100331 strain of Klebsiella pneumoniae; outline: as §4
[14] = system: Pseudomonas aeruginosa; assay: In vitro antibacterial activity against SG 137 strain of Pseudomonas aeruginosa; outline: as §4
[15] = system: Serratia marcescens; assay: In vitro antibacterial activity against SG 621 strain of Serratia marcescens; outline: as §4
[16] = system: Staphylococcus aureus; assay: In vitro antibacterial activity against SG 511 strain of Staphylococcus aureus; outline: as §4
[17] = system: Stenotrophomonas maltophilia; assay: In vitro antibacterial activity against GN 12873 strain of Stenotrophomonas maltophilia; outline: as §4
[18] = system: Pseudomonas aeruginosa; assay: In vitro antibacterial activity against ATCC 27853 strain of Pseudomonas aeruginosa; outline: as §4
[19] = system: Pseudomonas aeruginosa; assay: as §2; outline: as §1

Row | Structure (SMILES) | Activity [1] | Activity [2] | Activity [3] | Activity [4] | Activity [5] | Activity [6] | further results
1 | COC(=O)Oc1cc(Cl)cc(C(=O)N(C)CCCN(CC(=O)O)C(=O)c2cc(Cl)cc(OC(=O)OC)c2OC(=O)OC)c1OC(=O)OC | 30 | 25 | 24 | 25 | 25 | 26 | –
2 | COC(=O)Oc1cccc(C(=O)N(C)CCCN(CC(=O)O)C(=O)c2cccc(OC(=O)OC)c2OC(=O)OC)c1OC(=O)OC | 20 | 15 | 13 | 25 | 18 | 9 | –
3 | COC(=O)Oc1cccc2c(=O)n(-c3cc(C(=O)O)cc(-n4c(=O)oc5c(OC(=O)OC)cccc5c4=O)c3)c(=O)oc12 | 20 | 15 | 20 | – | 18 | 25 | –
4 | CC(=O)Oc1cccc(C(=O)Nc2cc(NC(=O)c3cccc(OC(C)=O)c3OC(C)=O)cc(C(=O)O)c2)c1OC(C)=O | 27 | 0 | 10 | – | 17 | 20 | –
5 | COC(=O)Oc1cccc2c(=O)n(CC(=O)Nc3cc(NC(=O)Cn4c(=O)oc5c(OC(=O)OC)cccc5c4=O)cc(C(=O)O)c3)c(=O)oc12 | 15 | 15 | 20 | – | 20 | 20 | –
6 | COC(=O)Oc1cccc(C(=O)N(CCCn2c(=O)oc3c(OC(=O)OC)cccc3c2=O)C(C)C(=O)O)c1OC(=O)OC (centres undefined) | 22 | 15 | – | 22 | 25 | 19 | –
7 | COC(=O)Oc1cc(Br)cc(C(=O)N(C)CCCN(CC(=O)O)C(=O)c2cc(Br)cc(OC(=O)OC)c2OC(=O)OC)c1OC(=O)OC | 32 | 22 | 20 | 27 | 27 | 25 | –
8 | CC(=O)N(O)CCCCCNC(=O)CCC(=O)N(O)CCCCCNC(=O)CCC(=O)N(O)CCCCCN [DEFEROXAMINE] | 38 | 35 | 35 | 36 | 30 | 30 | –
9 | CC(=O)Oc1cccc(C(=O)N(C)CCCN(CC(=O)O)C(=O)c2cccc(OC(C)=O)c2OC(C)=O)c1OC(C)=O | 20 | 19 | 18 | 22 | 23 | 15 | –
10 | CC(=O)Oc1cccc(C(=O)NCCCCN(Cc2ccc(OCC(=O)O)cc2)C(=O)c2cccc(OC(C)=O)c2OC(C)=O)c1OC(C)=O | 27 | 22 | 25 | 12 | 23 | 19 | –
11 | COC(=O)Oc1cccc(C(=O)N(CCCn2c(=O)oc3c(OC(=O)OC)cccc3c2=O)C(C)C(=O)NC(C(=O)NC2C(=O)N3C2SC(C)(C)C3C(=O)O)c2ccccc2)c1OC(=O)OC (centres undefined) | – | – | – | – | – | – | Zone of inhibition [7]: 22 mm; Zone of inhibition [8]: 25 mm; Zone of inhibition [9]: 24.5 mm; Zone of inhibition [10]: 11.5 mm; Zone of inhibition [11]: 22.5 mm; MIC [12]: 0.4 µg/mL (≈ 0.421 µM); MIC [13]: < 0.05 µg/mL; MIC [14]: 0.1 µg/mL (≈ 0.105 µM); MIC [15]: 0.2 µg/mL (≈ 0.211 µM); MIC [16]: 1.56 µg/mL (≈ 1.64 µM); MIC [17]: 0.4 µg/mL (≈ 0.421 µM); MIC [18]: 3.12 µg/mL (≈ 3.28 µM)
12 | CC(=O)Oc1cccc(C(=O)NCCCCN(Cc2ccccc2OCC(=O)O)C(=O)c2cccc(OC(C)=O)c2OC(C)=O)c1OC(C)=O | 26 | 18 | 26 | 25 | 27 | – | –
13 | COC(=O)Oc1cccc(C(=O)N(CCCn2c(=O)oc3c(OC(=O)OC)cccc3c2=O)C(C)CCC(=O)O)c1OC(=O)OC (centres undefined) | 15 | 13 | – | 14 | 20 | 15 | –
14 | CC(=O)Oc1cccc(C(=O)NCCCCN(Cc2ccccc2C(=O)O)C(=O)c2cccc(OC(C)=O)c2OC(C)=O)c1OC(C)=O | 27 | 22 | – | 15 | 23 | 21 | –
15 | CC(=O)Oc1ccc(C(=O)NCCCCN(CC(=O)O)C(=O)c2ccc(OC(C)=O)c(OC(C)=O)c2)cc1OC(C)=O | 21 | 25 | 19 | 20 | 14 | 10 | –
16 | CC(=O)Oc1cccc(C(=O)NCCCCN(CC(=O)O)C(=O)c2cccc(OC(C)=O)c2OC(C)=O)c1OC(C)=O | 28 | 20 | 20 | 25 | – | 26 | Activity [19]: 25
17 | CC(=O)Oc1cccc(C(=O)NCCCCCN(CC(=O)O)C(=O)c2cccc(OC(C)=O)c2OC(C)=O)c1OC(C)=O | 27 | 30 | 20 | 25 | 30 | 28 | –
18 | CC(=O)Oc1cccc(C(=O)N(C)CCCN(Cc2ccccc2C(=O)O)C(=O)c2cccc(OC(C)=O)c2OC(C)=O)c1OC(C)=O | 21 | 20 | – | 17 | 18 | 19 | –
19 | COC(=O)Oc1cccc2c(=O)n(CC(=O)Nc3cc(NC(=O)Cn4c(=O)oc5c(OC(=O)OC)cccc5c4=O)cc(C(=O)NC(C(=O)NC4C(=O)N5C4SC(C)(C)C5C(=O)O)c4ccccc4)c3)c(=O)oc12 (centres undefined) | – | – | – | – | – | – | MIC [12]: 25 µg/mL (≈ 24.1 µM); MIC [13]: 1.56 µg/mL (≈ 1.5 µM); MIC [14]: 0.05 µg/mL (≈ 0.0482 µM); MIC [15]: 12.5 µg/mL (≈ 12 µM); MIC [16]: 25 µg/mL (≈ 24.1 µM); MIC [17]: 3.12 µg/mL (≈ 3.01 µM); MIC [18]: 1.56 µg/mL (≈ 1.5 µM)
20 | COC(=O)Oc1cccc2c(=O)n(CCC(=O)Nc3cc(NC(=O)CCn4c(=O)oc5c(OC(=O)OC)cccc5c4=O)cc(C(=O)O)c3)c(=O)oc12 | 20 | 18 | 20 | – | 20 | 23 | –
21 | COC(=O)Oc1cccc(C(=O)N(CCCCn2c(=O)oc3c(OC(=O)OC)cccc3c2=O)CC(=O)O)c1OC(=O)OC | 30 | 18 | – | 23 | 24 | 27 | –
22 | COC(=O)Oc1cc(Cl)c(Cl)c(C(=O)N(C)CCCN(CC(=O)O)C(=O)c2c(Cl)c(Cl)cc(OC(=O)OC)c2OC(=O)OC)c1OC(=O)OC | 30 | 25 | 25 | 25 | 30 | 30 | –
